This note sets out measurements from ChEMBL document CHEMBL4017529, “Rational Design of Selective Adenine-Based Scaffolds for Inactivation of Bacterial Histidine Kinases” (J Med Chem, 2017).

Activity calls are given as the source filed them. The calls are words filed in the database; no cut-off is given here.

Assay [1] relates to Thermotoga maritima. The assay can be described thus: Inhibition of ATPgammaS-BODIPY binding to Thermotoga maritima His-tagged HK853 expressed in Escherichia coli BL21(DE3)pLysS Rosetta at […] preincubated for 30 mins prior to ATPgammaS-BODIPY addition measured after 1 hr by […] SDS-PAGE analysis.
Assay [2] has as its system Thermotoga maritima. Put plainly: Induction of Thermotoga maritima His-tagged HK853 expressed in Escherichia coli BL21(DE3)pLysS Rosetta aggregation at 100 uM after 30 mins by PAGE analysis. The gist of the method: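 Samples were run on 7.5% native-PAGE and silver stained. Aggregation was scored as loss of the dimeric HK853 band. NH125 served as positive aggregation control.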

Assay [3] is described as follows: Inhibition of BODIPY-FL-ATPgammaS binding to Thermotoga maritima His-tagged HK853 expressed in Escherichia coli BL21(DE3)pLysS Rosetta preincubated for 30 mins followed by 1 hr incubation by SDS-PAGE in-gel fluorescence assay.
Assay [4] has as its system Thermotoga maritima. Put plainly: Binding affinity to Thermotoga maritima His-tagged HK853 D411A mutant expressed in Escherichia coli BL21(DE3)pLysS Rosetta assessed as change in melting temperature at 1 mM by SYPRO orange dye based differential scanning fluorimetric analysis. (In general: DSF heats the sample and reads unfolding from a dye or from intrinsic fluorescence.)

The subject of assay [5] is Thermotoga maritima. The assay can be described thus: Binding affinity to wild type Thermotoga maritima His-tagged HK853 expressed in Escherichia coli BL21(DE3)pLysS Rosetta assessed as change in melting temperature at 1 mM by SYPRO orange dye based differential scanning fluorimetric analysis. The gist of the method:
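Wild-type HK853 at 2–5 µM final in reaction buffer, with SYPRO orange at 5x final. Compound was added at 1 mM final from a 25 mM DMSO stock; the control got DMSO alone. Reactions were 25 µL, made up on ice. Melt ran 20–95 °C at 1 °C min⁻¹ with HEX-filter fluorescence. Tm came from the melt curves, and ΔTm was taken against the control.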

For assay [6], the target named is T1, Heat shock protein HSP 90-alpha (Homo sapiens, UniProt P07900). The assay can be described thus: Inhibition of full length human C-terminal His-tagged Hsp90 alpha expressed in Escherichia coli at […] by fluorescence polarization assay relative to control. A general note: Polarisation of emitted light reports the rotation of a fluorescent probe.
Assay [7] has as its system Thermotoga maritima. The assay can be described thus: Induction of Thermotoga maritima His-tagged HK853 expressed in Escherichia coli BL21(DE3)pLysS Rosetta aggregation at […] after 30 mins by PAGE analysis.
Assay [8] has as its target T1, Heat shock protein HSP 90-alpha. Put plainly: Inhibition of full length human C-terminal His-tagged Hsp90 alpha expressed in Escherichia coli by fluorescence polarization assay.
Assay [9] can be described thus: Selectivity ratio of IC50 for human full length C-terminal His-tagged Hsp90 alpha expressed in Escherichia coli to IC50 for Thermotoga maritima His-tagged HK853 expressed in Escherichia coli BL21(DE3)pLysS Rosetta.
Assay [10] deals with Thermotoga maritima. The assay can be described thus: Induction of Thermotoga maritima His-tagged HK853 aggregation expressed in Escherichia coli BL21(DE3)pLysS Rosetta at >= […] after 30 mins by PAGE analysis.

Usually inhibition stands for the change of the read-out against control, counted positive when it falls. Regarding `CC[C@@H](Nc1ncnc2nc[nH]c12)c1nc2cccc(F)c2c(=O)n1-c1ccccc1`, the inhibition entry in the assay with Thermotoga maritima [1] is “inactive”.

Regarding `Nc1ncnc2c1ncn2CCN1CCOCC1`, in the assay with Thermotoga maritima [2], the result was Active.

As for `Brc1ccc(CSc2[nH]cnc3ncnc2-3)cc1`, the outcome with Thermotoga maritima [2] was Active.

As for `FC(F)(F)c1cccnc1N1CCN(c2[nH]cnc3ncnc2-3)CC1`, the outcome with Thermotoga maritima [2] was Active.

With `Clc1ccccc1CSc1ncnc2[nH]cnc12`, the outcome in the assay on Thermotoga maritima [2] was Active.

For the compound `C=CC(=O)N1CCC[C@H](n2nc(-c3ccc(Oc4ccccc4)cc3)c3c(N)ncnc32)C1`, the inhibition result with Thermotoga maritima [1] was “inactive”.

With `Cc1ccccc1OCn1cnc2c(N)ncnc21`, the result with Thermotoga maritima [2] was Active.

One may read the IC50 as the concentration needed to halve the response being measured. Compound `Nc1ncnc2c1ncn2[C@@H]1O[C@H](COP(=O)(O)OP(=O)(O)OP(=O)(O)O)[C@@H](O)[C@H]1O` [ADENOSINE TRIPHOSPHATE] returned a half-inhibitory concentration (IC50) in assay [3] of 27 µM.

Regarding `CC1CCN(c2ncnc3[nH]cnc23)CC1`, in the assay on Thermotoga maritima [2], the result was Active.

The term ΔTm denotes the shift of the melting midpoint relative to a reference. `Nc1ncnc2c1ncn2[C@@H]1O[C@H](COP(=O)(O)OP(=O)(O)O)[C@@H](O)[C@H]1O` [ADENOSINE DIPHOSPHATE]: the thermal shift (ΔTm) with Thermotoga maritima [4] was less than 2 °C; in the assay with Thermotoga maritima [5], 10 °C. Also, the IC50 in assay [3] was 2.4 µM.

Compound `c1ccc(CCNc2ncnc3[nH]cnc23)cc1` returned an inhibition in [6] of more than 45%.

For the compound `c1ccc(CSc2ncnc3[nH]cnc23)cc1`, the result in the assay with Thermotoga maritima [2] was Active.

`Cn1cnc2c(N)nc(Cl)nc21`: the result in the assay with Thermotoga maritima [7] was inactive. In assay [8], the IC50 is more than 1250 µM. The Ratio IC50 in [9] was in the range of 10 to 2000. The inhibition in assay [6] is more than 45%.

For `COc1ccccc1N1CCN(c2[nH]cnc3ncnc2-3)CC1`, the result with Thermotoga maritima [2] was Active.

`CCCN(CCC)c1[nH]cnc2ncnc1-2`: the values for the ΔTm in the assay on Thermotoga maritima [4] and with Thermotoga maritima [5] were less than 2 °C and 10 °C, respectively. Moreover, the Ratio IC50 in assay [9] lay in the range of 10 to 2000. The inhibition in assay [6] is more than 45%.

As to `Clc1ccc(CSc2[nH]cnc3ncnc2-3)cc1`, the outcome in the assay with Thermotoga maritima [2] was Active.

As to `c1ccc(N2CCN(c3ncnc4[nH]cnc34)CC2)nc1`, the outcome in the assay on Thermotoga maritima [2] was Active.

On to `c1ccc(Nc2ncnc3[nH]cnc23)cc1`, for which the outcome with Thermotoga maritima [10] was inactive.

`Nc1ncnc2c1ncn2[C@@H]1O[C@H](COP(=O)(O)O)[C@@H](O)[C@H]1O` [ADENOSINE PHOSPHATE] yielded an IC50 in assay [3] of 1030 µM.

`COc1ccc(OC)c(NC(=O)CSc2ncnc3[nH]cnc23)c1`: in the assay with Thermotoga maritima [2], the result was Active.

Turning to `C=CCSc1ncnc2[nH]cnc12`, in the assay with Thermotoga maritima [2], the result was Active.

For `Clc1c(CSc2ncnc3[nH]cnc23)ccc2c1OCO2`, in the assay on Thermotoga maritima [2], the outcome was Active.

In turn, `Nc1nc(Cl)nc2c1ncn2[C@@H]1O[C@H](CO)[C@@H](O)[C@H]1O` gave an inhibition in [6] of more than 45%.

On to `NS(=O)(=O)c1ccc(CCNc2ncnc3[nH]cnc23)cc1`, for which the result in the assay on Thermotoga maritima [2] was Active.

Take `Brc1cccc(CSc2ncnc3[nH]cnc23)c1`: the outcome in the assay with Thermotoga maritima [2] was Active.

For the compound `CC1CC(Nc2ncnc3[nH]cnc23)CC(C)(C)C1` (centres undefined), the Ratio IC50 in assay [9] fell in the range of 10 to 2000.
